Tb hexokinase = T. brucei hexokinase 1 inhibition. recombinant TbHK1, G6PDH-coupled NADH A340. inhibition, % at 10 µM. 220,000 compounds, 0.11% hits;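 active = inhibition of 50% or more in the single-dose primary screen; inactive = inhibition below 50%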
PfGluPho inh = PfG6PD (Plasmodium falciparum) enzyme inhibition. 350,000 compounds, 0.78% hits. inhibition, % at 20 µM. AID 504690. PfGluPho enzyme, NADPH resazurin-diaphorase fluorescence;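 active = inhibition reaching at least a set limit at 20 µM in the primary screen, cut at about 59% in these data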;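 note: 0% = DMSO wells with substrate and 100% = DMSO wells lacking glucose-6-phosphate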
HKDC1 inhibitor = blocks human hexokinase HKDC1 activity; Q2TB90; recombinant HKDC1, G6PDH/diaphorase resazurin coupled fluorescence; inhibition, % at 20 µM; 340,000 compounds, 0.16% hits; AID 493160;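 active = inhibition above about 35% when tested at 20 µM, limit read from the data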;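 note: plate controls were DMSO wells with enzyme for no effect and DMSO wells lacking enzyme for full effect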
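Material – in-house recombinant HK5 (HKDC1) enzyme · Quantity – HKDC1 at 5 µg/mL · Buffer or medium – pH 8.0 Tris buffer with 10 mM MgCl2 · Reagent – glucose with 1 mM ATP · Dosing – single 20 µM dose · Times – reaction time 90 min, room temperature, protected from light · Technique – resorufin fluorescence at 613 nm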
Diaphorase inh = diaphorase inhibition or chemical oxidation counter-screen | diaphorase resazurin-to-resorufin fluorescence, NADH, 16 min; bacterial (C. kluyveri) enzyme, not human | inhibition, % at 20 µM | 190,000 compounds, 0.69% hits | AID 1217;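 active = primary screen inhibition at 20 µM above a set limit, cut at about 50% in these data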;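 note: plate controls were DMSO with full reaction for no effect and wells lacking NADH for full effect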
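material = Clostridium kluyveri diaphorase enzyme | amount = 0.14 U/mL diaphorase, enzyme working solution | schedule = incubation 16 min, room temperature | detection = fluorescence of resorufin formed from resazurin, Ex 544/Em 590 nm | benchmarks = positive control minus NADH, DMSO neutral control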
G6PDH counter = inhibits Leuconostoc G6PDH, flagging false hits in G6PDH-based assays | inhibition, % at 5 µM | Purified L. mesenteroides G6PDH, diaphorase/resazurin coupled fluorescence, 45 min | AID 1020 | 200,000 compounds, 0.12% hits; in the data active = inhibition above about 50%
HKDC1 act conf = HKDC1 (human) activation, single-dose confirmed | recombinant HKDC1, G6PDH/diaphorase resazurin fluorescence; active compounds read low | 740 compounds, 14% hits | shares compounds with HKDC1 inhibitor | inhibition, % at 20 µM | AID 504708;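 active = inhibition at or below a set negative limit, negative inhibition meaning the enzyme was activated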
* hit, by the source's call; · = no result given. The list is not random: actives were taken first. Their share in the collection is about 1.3%.

SMILES | Tb hexokinase | PfGluPho inh | HKDC1 inhibitor | Diaphorase inh | G6PDH counter | HKDC1 act conf
O=C(OCC(=O)N1CCN(C(=O)c2ccco2)CC1)c1cc(-c2ccccc2)nc2ccccc12 | -12 | 6 | 37* | 28 | 8 | -23
O=c1cc(O)sc2ccccc12 | -1 | -4 | 43* | 13 | 5 | -16
Cc1ccc(S(=O)(=O)N2CCN(C(=O)CN3C(=O)NC4(CCCCC4)C3=O)CC2)c(C)c1 | · | -12 | 38* | · | · | -18
Cc1ccc(N=C2C(=S)N(c3ccc(C)cc3)C(=N)N2/N=C/c2ccc(Cl)cc2)cc1 | -18 | 31 | -119 | -6 | 6 | -45*
CC(C)C(NC(=O)COc1ccccc1)C(=O)O (centres undefined) | -3 | -5 | 5 | 6 | 1 | ·
COc1ccc(CN2CCn3nc(C(=O)NC(C)C)cc3C2=O)cc1 | 0 | -5 | -75 | 5 | 7 | -28
CC1(C)CC[C@]2(C(=O)n3ccnc3)CC[C@]3(C)[C@H](C(=O)C=C4[C@@]5(C)C=C(C#N)C(=O)C(C)(C)[C@@H]5CC[C@]43C)[C@@H]2C1 | · | 50 | 48* | · | · | 33
Cc1ccc(/C=C2\C(=O)ON=C2c2ccccc2)o1 | 0 | 9 | -5 | 19 | 4 | ·
Cc1nc2c3cc(F)ccc3n(Cc3ccccc3)c2s1 | -1 | 41 | -60 | 25 | 3 | -61*
CCOC(=O)c1c(NC(=O)CSc2nnnn2-c2ccc(OC)cc2)sc(C)c1C | 21 | 90* | -48 | 4 | 5 | -42*
CCN=C1NN=C(c2ccc(C)cc2)CS1 | -9 | 51 | -64 | 12 | 5 | -52*
O=C(Nc1ccc(Cl)c(Cl)c1)Nc1nnc(-c2ccncc2)s1 | 41 | -2 | 41* | 37 | 0 | -5
COc1ccc(Cl)cc1NC(=O)COC(=O)Cc1cc(OC)c(OC)c(OC)c1 | · | 42 | -5 | · | · | ·
CN(C)c1ccc(C=c2c3ccccc3n3c2cc(-c2ccccc2)[n+]3C)cc1 | · | 49 | 37* | · | · | 23
S=C(NNC(=S)Nc1ccccc1)Nc1ccccc1 | · | 8 | -13 | · | · | ·
CC(C)(C)N=C1NN=C(c2ccc(S(=O)(=O)N3CCCCC3)cc2)CS1 | · | 19 | -67 | · | · | -32
CC(=O)Nc1ccc(S(=O)(=O)NCCC(=O)OC(C)C(=O)c2ccc(C)cc2)cc1 (centres undefined) | · | -8 | 35* | · | · | -16
O=C(Nc1ccc(Cl)c(S(=O)(=O)N2CCCC2)c1)c1cc(=O)[nH]c2ccccc12 | · | 33 | 2 | · | · | ·
CCOC(=O)c1sc(N)c(C(=O)OC)c1C | 1 | 2 | -1 | 8 | 14 | ·
Cc1c(N=C2C=CC(=O)c3ccccc32)c(=O)n(-c2ccccc2)n1C | -1 | 86* | 42* | 58* | 9 | 35
Cc1ccc(C(=O)CSc2n[nH]c(-c3ccco3)n2)cc1C | 6 | 10 | 31 | 54* | 9 | 31
Cc1cc(C)nc(N2CCCC(C(=O)NCc3cccs3)C2)n1 (centres undefined) | -2 | 4 | -9 | 12 | 0 | ·
Cn1c(-c2ccccc2)c(C(=O)CC#N)c2ccccc21 | -4 | -40 | -45 | 2 | -1 | -42*
CC1CCCC(C)N1CCCNC(=O)c1ccc2c(c1)NC(=O)c1ccccc1S2 (centres undefined) | · | 8 | -5 | · | · | ·
CN(C(=O)CN1CCN(c2ccccc2F)CC1)C1CCCc2ccccc21 (centres undefined) | · | 1 | 0 | · | · | ·
SMILES | Tb hexokinase | PfGluPho inh | HKDC1 inhibitor | Diaphorase inh | G6PDH counter | HKDC1 act conf
C[C@@H]1CN(S(=O)(=O)c2c(F)cccc2F)CCN1S(=O)(=O)c1ccc2c(c1)OCCO2 | · | 4 | -7 | · | · | ·
O=C1C2CCCN2C(=O)N1CCN1CCN(CCO)CC1 (centres undefined) | 2 | 5 | -8 | -4 | 5 | ·
CCOC(=O)Cc1csc(NC(=O)c2cc3c(s2)CCCC3)n1 | -16 | 6 | 2 | 10 | -3 | ·
COc1ccc(Cn2c(C)nc3c(c2=O)c2nc4ccccc4nc2n3Cc2ccco2)cc1 | · | 36 | 33 | · | · | -10
CCCCCCCCNS(=O)(=O)CCNCc1ccco1 | · | 6 | -1 | · | · | ·
CCN(CC)C(=O)c1ccc(C(=O)c2c(C)cc(C)cc2C)cc1 | 6 | -11 | 39* | 11 | 19 | -40*
O=C1CCCC2=C1C(c1ccncc1)c1c(nc(SCc3ccccc3)[nH]c1=O)N2 (centres undefined) | -20 | -26 | 4 | 23 | 2 | ·

From PubChem BioAssay
